NR2E3 ag-1 = inhibitors of NR2E3-RetCOR corepressor binding, primary screen, NR2E3 agonist project, biochemical, TR-FRET, GST-NR2E3, biotin-RetCOR | inhibition of corepressor binding, % at 4.78 µM | 320,000 compounds, 0.12% hits | 1536-well | Photoreceptor-specific nuclear receptor (Homo sapiens), Q9Y5X4;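 active means percent inhibition above the cutoff of mean plus 3 SD of all tested compounds, set per screening campaign, cut at about 20% in these data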
Target sequence (Q9Y5X4 whole entry, looked up): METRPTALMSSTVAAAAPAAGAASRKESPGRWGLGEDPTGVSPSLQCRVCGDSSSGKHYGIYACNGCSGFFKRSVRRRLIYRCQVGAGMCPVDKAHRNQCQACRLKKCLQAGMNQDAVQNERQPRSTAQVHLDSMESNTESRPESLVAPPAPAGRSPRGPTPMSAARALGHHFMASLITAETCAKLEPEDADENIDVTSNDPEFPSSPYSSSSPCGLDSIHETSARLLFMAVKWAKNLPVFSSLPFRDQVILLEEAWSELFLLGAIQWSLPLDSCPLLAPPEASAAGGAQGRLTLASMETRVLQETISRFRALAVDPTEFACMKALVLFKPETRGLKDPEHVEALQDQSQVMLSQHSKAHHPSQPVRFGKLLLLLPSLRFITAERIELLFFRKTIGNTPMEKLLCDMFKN
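Assay system: NR2E3–RetCOR corepressor complex. Quantity: 1.35 nM GST-NR2E3. Buffer or medium: pH 7.5 Tris-based buffer. Reagent: biotinylated RetCOR corepressor at 7 nM final. Schedule: 5 h at 4 °C. Detection: TR-FRET, emission read at 617 and 671 nm. Replicates: one well per compound, singlicate testing.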
PG9 binder = binders of HIV-1 gp120 antibody PG9, primary screen, biochemical, TR-FRET; HIV-1 gp120 / PG9 antibody interaction; TR-FRET gp120-PG9 antibody binding; inhibition, % at 6.7 µM; 360,000 compounds, 0.43% hits; AID 624416, 2012; in the data active means inhibition above about 8.5%
GalR3 antagonist = GalR3 antagonists in HEK293 cells, primary screen, cell-based, fluorescence readout; Galanin receptor type 3 (Homo sapiens), O60755; HEK293 GalR3-CNG cAMP membrane potential fluorescence; galR3 body fused to GalR1 C-terminus; inhibition, % at 3 µM; 360,000 compounds, 0.44% hits; AID 651719, 2012;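 active means inhibition above the screen-wide average plus 3 SD, cut at about 13% in these data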;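 further: forskolin and galanin both at EC90 stimulate the cells; cAMP rise reported by CNG channel membrane potential dye signal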
Target sequence (O60755 1-299 limits assumed): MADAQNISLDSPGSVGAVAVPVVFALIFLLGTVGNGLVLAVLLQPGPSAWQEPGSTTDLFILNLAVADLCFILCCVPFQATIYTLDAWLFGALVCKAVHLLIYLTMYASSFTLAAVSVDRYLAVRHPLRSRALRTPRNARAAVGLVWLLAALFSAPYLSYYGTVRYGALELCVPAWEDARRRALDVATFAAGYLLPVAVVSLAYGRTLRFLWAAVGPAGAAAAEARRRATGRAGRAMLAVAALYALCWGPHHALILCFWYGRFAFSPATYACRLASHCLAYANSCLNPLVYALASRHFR
NR1D1 modulator = modulators of Rev-erb alpha DNA binding, primary screen, biochemical, FITC-DNA, fluorescence polarization, uHTS; Nuclear receptor subfamily 1 group D member 1 (Homo sapiens), P20393; Rev-erbα–FITC-DNA binding, 90 min; activity, % at 10 µM; 370,000 compounds, 0.79% hits; AID 1259318, 2017;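 active means activity above about 14%, limit read from the data; passing the limit was not always enough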
NR2E3 ag-2 = NR2E3 agonists in two-hybrid cells, primary screen, cell-based, luminescence, CHO-S, Gal4-NCOR/VP16-NR2E3; Photoreceptor-specific nuclear receptor (Homo sapiens), Q9Y5X4; inhibition of corepressor binding, % at 3.98 µM; luciferase; 360,000 compounds, 0.35% hits;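 active means inhibition above the mean of all tested compounds plus 3 SD, cut at about 70% in these data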;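 further: higher means lower luciferase signal from less NR2E3 corepressor binding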
GalR3 antag conf = GalR3 antagonist hit confirmation, cell-based, fluorescence, triplicate | shares compounds with GalR3 antagonist | HEK293 GalR3 CNG cAMP biosensor, membrane potential fluorescence; galR3 fused to GalR1 carboxy tail; challenged with forskolin and galanin at EC90 | inhibition, % at 3 µM | 1,600 compounds, 59% hits | AID 652245, 2013;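 active means inhibition above the primary screen's cutoff, the mean inhibition of all screened compounds plus 3 SD, cut at about 13% in these data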
CNG parental = nonspecific cAMP agonists in parental HEK-CNG cells, counter-screen for GalR3 antagonist project, cell-based, fluorescence, high throughput; shares compounds with GalR3 antagonist; HEK293-CNG parental cells, cAMP membrane potential fluorescence; normalised: DMSO wells 0%, forskolin wells 100%; activation, % at 3 µM; 1,600 compounds, 10% hits; AID 652268, 2013; in the data active means activation above about 1.3%
Large screens that a line does not name were inactive (follow-up assays come after a bar, where shown). Only some compounds are listed: those with a hit (about 1.8% of all), similar ones and a draw of the others.

C=CCN1C(=O)[C@@H](CC(=O)N2CCC(c3ccccc3)CC2)[C@]2(C(=O)OCC)CCCCC/C=C/12	none (no result: NR2E3 ag-1, PG9 binder, GalR3 antagonist, NR2E3 ag-2)
C[N+]1(CC(=O)OCCCC2CCCCC2)CCCC1	none
COc1cc(/C=C2\SC(=Nc3c(C)n(C)n(-c4ccccc4)c3=O)NC2=O)ccc1O	GalR3 antagonist 31 (no result: NR2E3 ag-1) | GalR3 antag conf 34 | CNG parental inactive
COc1ccc(C(=O)NCCCNc2nc3cc(C)cc(C)c3cc2C#N)cc1	none (no result: NR2E3 ag-1)
CCNC(=O)c1ccc(NC(=O)CC2SC(N3CCCCC3)=NC2=O)cc1 (stereo unspecified)	GalR3 antagonist 16 | GalR3 antag conf inactive | CNG parental inactive
O=[N+]([O-])c1cccc(C2=NCCC(c3ccccc3)O2)c1 (stereo unspecified)	GalR3 antagonist 22 | GalR3 antag conf inactive | CNG parental inactive
Nc1ncnc2c1ncn2[C@@H]1O[C@H](C(=O)N[C@H]2c3ccccc3C[C@H]2O)[C@@H](O)[C@H]1O	GalR3 antagonist 20 (no result: NR2E3 ag-1) | GalR3 antag conf 31 | CNG parental 1.3
CC(NCc1ccco1)C(=O)N1CCCC1 (stereo unspecified)	none (no result: NR2E3 ag-1, PG9 binder, GalR3 antagonist, NR2E3 ag-2)
COC(=O)[C@]12C[C@H](CC(=O)N3CCSCC3)C(=O)N(Cc3ccccc3)C1=C[C@H](C(C)(C)C)O[C@@H]2C	none (no result: NR2E3 ag-1, NR2E3 ag-2)
FC(F)(F)c1cnc(N2CCCN(C(=S)Nc3ccccc3)CC2)c(Cl)c1	GalR3 antagonist 40 | GalR3 antag conf 80 | CNG parental inactive
COc1ccccc1C(=O)Nc1ccc(C2=NNC(=O)CC2C)cc1 (stereo unspecified)	GalR3 antagonist 73 | GalR3 antag conf 73 | CNG parental inactive
CC(C)Cc1nc2sc3c(=O)[nH]cnc3c2c2c1CCCC2	none
CCc1cccc(NC(=O)CN(C)S(=O)(=O)c2cccs2)c1	GalR3 antagonist 14 | GalR3 antag conf inactive | CNG parental inactive
Cc1cccc(NC(=O)C2CCN(S(=O)(=O)c3cccc4nsnc34)CC2)c1	none
COc1ccc(S[C@]2(C(=O)N(C)C)CC(=O)N(c3ccc(Cl)cc3)[C@@H]2c2ccc(OC)cc2)cc1	none (no result: NR2E3 ag-1, PG9 binder, GalR3 antagonist, NR2E3 ag-2)
O=C1c2cccc(OCc3ccc(F)cc3)c2CCN1Cc1ccc(F)cc1	GalR3 antagonist 20 | GalR3 antag conf 38 | CNG parental inactive
CCN(CC)c1ccc(/C=C(/C#N)C(=O)NC(C)C)o1	GalR3 antagonist 13 | GalR3 antag conf inactive | CNG parental inactive
CC(NCC1COc2ccccc2O1)C(=O)NCc1ccccc1 (stereo unspecified)	GalR3 antagonist 13 | GalR3 antag conf inactive | CNG parental inactive
NC(=O)c1cccnc1Nc1ccccc1Cl	GalR3 antagonist 19 | GalR3 antag conf inactive | CNG parental inactive
CCC(CC)C(=O)Nc1ccc([N+](=O)[O-])cn1	GalR3 antagonist 16.1 | GalR3 antag conf 23.8 | CNG parental inactive
CCO[C@@H]1OC(C(=O)NCc2ccccc2)=C[C@H](C2CC2)[C@H]1CCCO	none (no result: GalR3 antagonist) | GalR3 antag conf inactive | CNG parental inactive
O=C(Nc1ccccc1C1CC1)c1cccs1	GalR3 antagonist 78.1 | GalR3 antag conf inactive | CNG parental inactive
Cc1cc2c(ccc3c2no[n+]3[O-])nn1	GalR3 antagonist 13.7 | GalR3 antag conf 13.2 | CNG parental inactive
COc1ccc(NC(=O)c2ccc(C(=O)Nc3ccc(OC)cc3OC)cc2)c(OC)c1	none
Cc1ccc(NC(=O)CNc2cccc(S(=O)(=O)N3CCOCC3)c2)cc1F	none
CC(C)C[C@H]1COc2cc(F)ccc2S(=O)(=O)N1C	none (no result: NR2E3 ag-1, PG9 binder, GalR3 antagonist, NR2E3 ag-2)
COc1cc(NC(=O)COC(=O)C2CC(O)CN2S(=O)(=O)c2ccc(Cl)cc2)c(C)cc1[N+](=O)[O-] (stereo unspecified)	GalR3 antagonist 24 (no result: NR2E3 ag-1) | GalR3 antag conf 47 | CNG parental inactive
N#Cc1cccc(NC(=O)OCCCN2CCC3(CCCCC3)C2=O)c1	none (no result: NR2E3 ag-1, PG9 binder, GalR3 antagonist, NR2E3 ag-2)
CCCCCCCCCC(=O)N/N=C(\C)c1cccnc1	GalR3 antagonist 14 | GalR3 antag conf inactive | CNG parental inactive
Cn1c(=O)c2c(ncn2Cc2ccc(Cl)cc2)n(C)c1=O	GalR3 antagonist 15 | GalR3 antag conf inactive | CNG parental inactive
O=C(COC(=O)c1n[nH]c2ccccc12)NCCc1ccc(Cl)cc1	GalR3 antagonist 36 | GalR3 antag conf 56 | CNG parental inactive
O=[N+]([O-])c1c(Nc2ccccc2O)cc(Cl)c2nonc12	GalR3 antagonist 40 (no result: NR2E3 ag-1) | GalR3 antag conf 41 | CNG parental inactive
CCNC(=O)Cc1c(OC)ccc2cc(Br)ccc12	none
COc1ccc(CNc2ccc(Cl)cc2)cc1Cn1ccnc1	none
CCn1nnnc1SCC(=O)Nc1ccc(F)cc1	GalR3 antagonist 14.2 | GalR3 antag conf 71.0 | CNG parental inactive
CCOCCCNC(=S)N1CCN(c2nc(-c3ccc(F)cc3)cs2)CC1	GalR3 antagonist 36.8 | GalR3 antag conf 88.0 | CNG parental inactive
CC1=NN(C(N)=S)C(=O)C1N=Nc1ccccc1[N+](=O)[O-] (stereo unspecified)	none (no result: NR2E3 ag-1)
COc1ccc(NC(=S)Nc2ccc3nc(C)c(C)nc3c2)cc1	none
C[N+]1=C(N)NC2=C3CCCCC3n3c(=O)n(-c4ccccc4)c(=O)n3C2C1 (stereo unspecified)	none (no result: NR2E3 ag-1, PG9 binder, GalR3 antagonist, NR2E3 ag-2)
COc1ccc2oc(C(=O)NCCc3ccccc3)c(C)c2c1	none
COc1ccc(-c2c[n+]3c(n2-c2ccc(C)cc2)CCCCC3)cc1	GalR3 antagonist 71 | GalR3 antag conf 92 | CNG parental inactive
Clc1ccccc1-c1ccc2ncnc(NCc3ccc4c(c3)OCO4)c2c1	none
O=C(CCc1ccccc1)N[C@H]1[C@H](OCc2ccccc2)CCC[C@@]12C(=O)N(Cc1ccccc1)c1ccccc12	none (no result: NR2E3 ag-1, PG9 binder, GalR3 antagonist, NR2E3 ag-2)
CCOCCCNc1ncnc2c1[nH]c1ccccc12	none
O=C1NC(=Nc2ccccc2Cl)S/C1=C\c1ccc(C(=O)O)cc1	none
COc1ccc2c(c1)CCCN2C(=O)C1CCCN(S(=O)(=O)c2cccc3ccccc23)C1 (stereo unspecified)	none (no result: NR2E3 ag-1, PG9 binder, GalR3 antagonist, NR2E3 ag-2)
